Test results taken from PubChem BioAssay AID602148 (NMMLSC, 2011).
Calls of active or inactive are those of the source.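 Rule for the calls: active = a drop over time in fluorescent ligand binding to the VLA-4 integrin, graded weak or strong, level 1 or 2; inactive = no binding drop, level 0.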

These compounds were tested on U937 deltaST FPR, LDV-FITC VLA-4 binding, flow cytometry (assay: decrease of VLA-4 ligand affinity after FPR stimulation, mechanism study for Ras-related GTPase inhibitor project, U937 deltaST FPR cells, flow cytometry (AID 602148)). Settings: at 50 µM; stronger effect = higher value.
How it was run: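 System: deltaST-FPR-expressing U937 cells. Reagent: LDV-FITC VLA-4 ligand ~4 nM, sub-saturating, plus fMLFF 100 nM. Times: flow acquisition 1024 s at 37 °C, compounds after plateau. Measured by: flow cytometry, mean channel fluorescence of bound LDV-FITC. Read-out: LDV-FITC binding decline over time, graded none, weak, strong.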

SMILES | VLA-4 affinity decrease level (0-2)
CC1(C)Cc2c(sc(NC(=S)NC(=O)c3cccc(F)c3)c2C(=O)O)CO1 | 1
CC1(C)Cc2c(sc(NC(=S)NC(=O)c3ccccc3F)c2C(=O)O)CO1 | 0 (inactive)
O=C(NC(=S)Nc1sc2c(c1C(=O)O)CC1(CCCC1)OC2)c1ccccc1 | 0 (inactive)
CCC1(C)Cc2c(sc(NC(=S)NC(=O)c3ccccc3)c2C(=O)O)CO1 (stereo not drawn) | 0 (inactive)
Cc1ccccc1C(=O)NC(=S)Nc1sc2c(c1C(=O)O)CC(C)(C)OC2 | 0 (inactive)
CC1(C)Cc2c(sc(NC(=S)NC(=O)C3CCCCC3)c2C(=O)O)CO1 | 1
CC1(C)Cc2c(sc(NC(=S)NC(=O)c3ccc(F)cc3)c2C(=O)O)CO1 | 0 (inactive)
Cc1cccc(C(=O)NC(=S)Nc2sc3c(c2C(=O)O)CC(C)(C)OC3)c1 | 0 (inactive)
COc1cccc(C(=O)NC(=S)Nc2sc3c(c2C(=O)O)CC(C)(C)OC3)c1 | 2
CC1(C)Cc2c(sc(NC(=S)NC(=O)c3cccs3)c2C(=O)O)CO1 | 0 (inactive)
COc1ccccc1C(=O)NC(=S)Nc1sc2c(c1C(=O)O)CC(C)(C)OC2 | 1
CC1(C)Cc2c(sc(NC(=S)NC(=O)c3ccccc3Br)c2C(=O)O)CO1 | 2
CC1(C)Cc2c(sc(NC(=S)NC(=O)c3ccco3)c2C(=O)O)CO1 | 0 (inactive)
CC1(C)Cc2c(sc(NC(=S)NC(=O)c3ccc(Br)cc3)c2C(=O)O)CO1 | 2
Cc1ccc(C(=O)NC(=S)Nc2sc3c(c2C(=O)O)CC(C)(C)OC3)cc1 | 0 (inactive)
CC1(C)Cc2c(sc(NC(=S)NC(=O)c3cccc(Br)c3)c2C(=O)O)CO1 | 2
CC(C)(C)C1Cc2c(sc(NC(=S)NC(=O)c3ccccc3)c2C(=O)O)CO1 (stereo not drawn) | 0 (inactive)
COc1ccc(C(=O)NC(=S)Nc2sc3c(c2C(=O)O)CC(C)(C)OC3)cc1 | 1
